The source of these data is the RNAGym collection of RNA variant scans (doi:10.1126/science.aae0568).

The labels stand for the following.
B1: tRNA (parent)
chain: GUUCCGUUGGCGUAAUGGUAACGCGUCUCCCUCCUAAGGAGAAGACUGCGGGUUCGAGUCCCGUACGGAACG

Variants at the floor of the assay were thinned out. A value given as a limit tells only on which side of the number the result lay.

The data set covers variants of B1. Briefly: yeast fitness relative to wild type (ratio to wild type); higher = fitter; tRNA-Arg(CCU), competitive growth, 37 C, YPD. In short, it runs like this:
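Variants of the tRNA-Arg(CCU) gene, chemically synthesised with a 3% per-site mutation rate at 69 sites, were placed at the native genomic locus in Saccharomyces cerevisiae. The pooled strains were competed in YPD at 37°C for 24 hours in six parallel replicates. Gene amplicons from the start population and from each end population were read by 100-nucleotide paired-end sequencing. Darwinian fitness relative to wild type came from changes in genotype frequencies; genotypes needed ≥ 100 starting reads, and estimates < 0.5 were set to 0.5.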
As for GUUCCGUUGGCGUAAUGGUAGCGCGUCUACCUCCUAGGGAGUAGACUGCGGGUUCGAGUCCCGUACGGAACG [A21G C29A A37G A42U], the yeast fitness came to 0.516. As for GUUCCGUUGGCGUAAUGGUAACGCGCCUCCCUCCUAAGGAGAAGACUGCGGGUUCCCGUCCCGUACGGAACG [U26C G56C A57C], the figure is not above 0.5. Under GUUCCGUUGGCGUAAUGGUAGCGCGUCUCCCUCCUAAGGAGAAGACUGGGGGUUCGAGUCCCGUACGGAACG [A21G C49G] stands 1.13; under GUUCCGUUGGCCUAAUGGUAACGCGUCUCCCUCCUAAGGAGAAGACUGCGGGUUCGAGUCCCGUACUGAACG [G12C G67U], 0.767. Regarding GUUCCGUUAGCGUAAUGGUAACGCGUCUCCCUCCUAAGGAAAAGACUGCGGGUUCGAGUCCCGUACGGCACG [G9A G41A A69C], the yeast fitness is 0.558. In the case of GAUCCGUUGGCGUGAUGGUAACGCCUCUCCCUCCUAAGGAGAAGACCCCGGGUUCGAGUCCCGUACGGAACG [U2A A14G G25C U47C G48C], the yeast fitness came out at 0.573.

Turning to GUUCCGUUGCCGUAAUGGUAACGCGUCUCCCUCCUAAGGAGAAGUCUGGGGGUUCGAGUACCGUACGGAACG [G10C A45U C49G C60A], the yeast fitness is not above 0.5.

Regarding GUUCCGUUGGCGUAAUGGUAACGCGUCUCUCUCCUAAGGAGAACACUGCGAGUUCGAGUCUCGUACGGAACG [C30U G44C G51A C61U], the yeast fitness is not above 0.5. As for GUUCCGUUGGCGUAAUGGUAACGCAUCUCCCUCCUAAGGAGAAGACUGUGGGUUUGCGUCCCGUACGGAACG [G25A C49U C55U A57C], the figure is not above 0.5. As to GUCCCGUUGGCGUAAUGGUAACGCGUCUCCCUCCUAAGGAGAAGACUGCGGGUUCGAGUCCCGUACGCAACG [U3C G68C], the yeast fitness was 0.845.

On to GUUCCGUUGGCGUAAUGGCAACGCGUCUCCCUCCUAAGGAGAAGAUUGCGGGUUCGAGUCCCGUACGGAACG [U19C C46U], for which the yeast fitness amounted to 1.06. As for GUUACGUUGGCGUAAUGGUAAUGCGUCUCCCUCCUAAGGAGAAGACUGCGGGUUCGAGACCCGUACGGAACG [C4A C22U U59A], the yeast fitness was not above 0.5. In the case of GUUCUGUUGGUGUACUGGUAACGCGUCACCCUCCUAAGGAGAAGACUGCGGGUUCGAGUCCUGUAAGGAACG [C5U C11U A15C U28A C62U C66A], the yeast fitness was not above 0.5. As for GUUCCGUUGGCAUAAUGGUCACGCGUCUCCCUCCUAAGGAGAAGACUGCGGGUUCGAGUCCCGUACGGUACG [G12A A20C A69U], the figure is 0.811; as for GUUCCGUUGGCGUAAUGGAAACGCGUCUCCGUCCUAAGGAGAAGACUGCGGGUUCGAGUCCCGUACGGAACG [U19A C31G], 1.02; as for GUUCCGUUGGCGUAAUAGUAACGCGUCUCCCUCCUAAGGAGCAGACUGCGGGUUCGAGUCCCGUGCGGAACG [G17A A42C A65G], not above 0.5. Under GUUCCGUUGGCGUAAUGGUAGCGCGUCUCCCUCCUAAGGAGCAGACUGCGGGUUCGAGUCCCGUACGGAACG [A21G A42C] stands 0.96; under GUUCCGUUGGCGUAAUGGUAACGCAUCUCCCUCCUAAGGGGAAGACUGCGGGUUGGAGUCCCGUACGGAACG [G25A A40G C55G], not above 0.5. Under GUUCCGUUGGCGUAAUGGUAACGCGUCUCCCUCCUAAGGAGAAGCCUGCGGGUUCGAGUCCCGUUCGGAACG [A45C A65U] stands 0.833; under GUUCCGUCGGUGUAAUGGUAACGCGUCUCCCUCCUAAGGAGAAGACUGCGGGUUCGAUUCACGUACGGAACG [U8C C11U G58U C61A], not above 0.5; under GUUCCGUUGGCGUAAUGGUGACGCGUCUCCCUCCUAAGGAGAAGACUGCGGGUUCGAGUCCCGGACGGAACG [A20G U64G], 0.817. In the case of GUUCCGUUGGCGUAGUGGUAACGCGUCUACCUCCUAAGGGGAAGACUACGGGUUCGAGUCCCGUACGGAACG [A15G C29A A40G G48A], the yeast fitness is not above 0.5. For the variant GUUCCGUGCGCGUAAUGGUAACGCGUCUCCCUCCUAUGGAGAAGACUGCCGGUUCGAGUCCCGUACGGAACG [U8G G9C A37U G50C], the yeast fitness was not above 0.5. GUUGCGUUGGCGUAAUGGUACUGCGUCUCCCUCCUAAGGAGAAGACUGCGGGUUCGAGUCUCGUACGGAACG [C4G A21C C22U C61U]: the yeast fitness was not above 0.5. Under GGUCCGUUGGGGUAAUGGUAACGCGUCUCCCUCCUAAGGAGAAGACUGCGGGUUCGAGUCCUGUACGGAACG [U2G C11G C62U] stands 0.609; under GUUUCGUUGGCGUAAUGGUAGCGCGUCUCCCACCUAAGGCGAAGAAUGCGGGUUCGAGUCCUGUACAGAACG [C4U A21G U32A A40C C46A C62U G67A], not above 0.5. Under GUUCCGUUGGCGUGAUGGUAAAGCGUUUUCCUCCUAAGGAGAAGACUGCUGGUCCGAGUCCCGUACGCAACG [A14G C22A C27U C29U G50U U54C G68C] stands not above 0.5; under GUUCCGUUGGCGUAAUGGUAACGCGACUCCCUCCUAAGGAGAACACUGCGGGUUCGAGUCCCGUACUGAACG [U26A G44C G67U], 0.593; under GCUCCGUUGGCGUAAUGGUUACGCGUCUCCCUCCUAAGGUGAAGACUGCGGGUUCGAGUCCAGUAAGGAACG [U2C A20U A40U C62A C66A], not above 0.5. As for GUUCCGUUGGCGUAAUGGUAAAGCGUCUCCCUACUAUGGAGAAGACUGCGGGUUCGAGUCCCGUACGGAACG [C22A C33A A37U], the figure is not above 0.5; as for GUUCCGUUGGCGUAAUGGUAACGGGUCUCCCUCGUAAGGGGAAGCCUGCGGGUUCGAGUCCCGUAGGGUACG [C24G C34G A40G A45C C66G A69U], 0.596; as for GUUCCGUUGGCGUAAUGGUAACGCGUCUCCCUCCUAAGGAGAAGACUGCGAGCUCGAGUCCCGUACGGAACG [G51A U53C], 0.745. Turning to GUUCCGUUGGCGUAAUGGUAACACGUCUCCCCCCUAAGGAGAAGACUGCGGGUUCGAGUCCCGUACGGAACG [G23A U32C], the yeast fitness came out at 0.628. As for GUCCGGUUGGCGUAAUGGUAACGCGUCUCCCUCCUAAAGAGAAGACUGCGGGUUCGAGUCCCGUGGGGAACG [U3C C5G G38A A65G C66G], the figure is not above 0.5; as for GUUCCGUUCGCGUCAUGGUAACGCGUCUCCCUCCUAAGGAGAACACUGCGGGUUCGUGUCCCGUACGGAACG [G9C A14C G44C A57U], not above 0.5; as for GUUCCGUCGACGUAAUGGUAAGGCGUCUCCCUCCUAAGGAGAAGACUGCGGGUUCGAGUCCCGUACGGAACG [U8C G10A C22G], not above 0.5. Under GUUCCGUUGGCGUGAUGGUAACGCGCCUCUCUCCUAAGGAGAAGACUGCGGGUUCGAGUCCCGUACGGAACG [A14G U26C C30U] stands 0.567. On to GUUCCAUCGGCGUAAUGGUAACGCGUCUCCCUCCUAAGGAGAAGACUGCGGGUUCGAGUCCCGUACGGAUCG [G6A U8C A70U], for which the yeast fitness worked out at 0.57.
